Measurements reported in ChEMBL document CHEMBL3243986, “Synthesis and analgetic activity of some 5-aryl-2azabicyclo[3.2.1]octanes” (J Med Chem, 1978).
The source made the active and inactive calls.

Test system: Mus musculus
Assay: Analgesic activity in po dosed CD-1 mouse assessed as inhibition of phenylquinone-induced writhing administered 15 to 90 mins prior challenge measured 5 mins post challenge
Assay type: functional
Conditions: CD-1, po
Outline: (§1)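 Male CD-1 mice, 18–24 g, five per group, dosed 15, 30, 60 or 90 min before phenyl-p-benzoquinone (0.125% in 5% aqueous ethanol); vehicle controls. Writhes were counted over 10 min, starting 5 min after challenge. For dose–response, ten mice per dose were tested at the peak time, with four doses plus control, randomized. Result given as % inhibition of writhes; ED50 by computer linear regression.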

Row | SMILES | ED50 [mg/kg]
1 | Br.Oc1cccc(C23CCC(C2)N(CCc2ccccc2)CC3)c1 (racemic) | 60.9
2 | Br.CC(=O)Oc1cccc(C23CCC(C2)N(CCc2ccccc2)CC3)c1 (racemic) | 15.2
3 | Br.CC(=O)Oc1cccc(C23CCC(C2)N(CCc2cccs2)CC3)c1 (racemic) | 64

Test system: Mus musculus
Assay: Analgesic activity in sc dosed CD-1 mouse assessed as inhibition of phenylquinone-induced writhing administered 15 to 90 mins prior challenge measured 5 mins post challenge
Assay type: functional
Conditions: CD-1, sc
Outline: as §1

Row | SMILES | ED50 [mg/kg]
4 | Br.Oc1cccc(C23CCC(C2)N(CCc2ccc(Cl)c(Cl)c2)CC3)c1 (racemic) | 0.75
5 | Br.Oc1cccc(C23CCC(C2)N(CCc2cccc(Cl)c2)CC3)c1 (racemic) | 0.46
6 | Br.Oc1cccc(C23CCC(C2)N(CCc2ccc(Cl)cc2)CC3)c1 (racemic) | 0.42
7 | Br.Oc1cccc(C23CCC(C2)N(CCc2ccccc2)CC3)c1 (racemic) | 0.68
8 | Br.O=C(CCCN1CCC2(c3cccc(O)c3)CCC1C2)c1ccc(F)cc1 (racemic) | 0.35
9 | Br.Oc1cccc(C23CCC(C2)N(Cc2ccco2)CC3)c1 (racemic) | 22.7
10 | Br.CC(C)=CCN1CCC2(c3cccc(O)c3)CCC1C2 (racemic) | 25
11 | Br.Oc1cccc(C23CCC(C2)N(CC2CC2)CC3)c1 (racemic) | 5.44
12 | Br.CCCCCN1CCC2(c3cccc(O)c3)CCC1C2 (racemic) | 8.34
13 | Br.CCCCN1CCC2(c3cccc(O)c3)CCC1C2 (racemic) | 8.66
14 | Br.CCCN1CCC2(c3cccc(O)c3)CCC1C2 (racemic) | 8.79
15 | Br.CN1CCC2(c3cccc(O)c3)CCC1C2 (racemic) | 10
16 | Br.COc1cccc(C23CCC(C2)N(CCc2ccccc2)CC3)c1 (racemic) | 5.99
17 | Br.COc1cccc(C23CCC(C2)N(CCCC(=O)c2ccc(F)cc2)CC3)c1 (racemic) | 0.85
18 | Br.CCCCCN1CCC2(c3cccc(OC)c3)CCC1C2 (racemic) | 5.77
19 | Br.CCCCN1CCC2(c3cccc(OC)c3)CCC1C2 (racemic) | 4.87
20 | Br.CCCN1CCC2(c3cccc(OC)c3)CCC1C2 (racemic) | 7.4
21 | Br.CCN1CCC2(c3cccc(OC)c3)CCC1C2 (racemic) | 11.9
22 | Br.COc1cccc(C23CCC(C2)N(C)CC3)c1 (racemic) | 6.96
23 | Br.Cc1ccc(CCN2CCC3(c4cccc(O)c4)CCC2C3)cc1 (racemic) | 0.58
24 | Br.Oc1ccc(CCN2CCC3(c4cccc(O)c4)CCC2C3)cc1 (racemic) | 2.08
25 | Br.Oc1cccc(C23CCC(C2)N(CCc2cccs2)CC3)c1 (racemic) | 0.72
26 | Br.CC(=O)Oc1cccc(C23CCC(C2)N(C)CC3)c1 (racemic) | 14.1
27 | Br.CC(=O)Oc1cccc(C23CCC(C2)N(CCc2ccccc2)CC3)c1 (racemic) | 1
28 | Br.CC(=O)Oc1cccc(C23CCC(C2)N(CCc2cccs2)CC3)c1 (racemic) | 0.95
29 | CC(C)=CCN1CC[C@]2(C)c3cc(O)ccc3C[C@H]1[C@H]2C [(+)-PENTAZOCINE] | 2.4
30 | CN1CC[C@]23c4c5ccc(O)c4O[C@H]2[C@@H](O)C=C[C@H]3[C@H]1C5 [MORPHINE] | 0.68

Test system: Mus musculus
Assay: Toxicity in sc dosed CD-1 mouse assessed as physical dependence liability by infusion test
Assay type: organism-based
Conditions: in vivo

Row | SMILES | Activity
31 | Br.Oc1cccc(C23CCC(C2)N(CCc2ccccc2)CC3)c1 (racemic) | Non-toxic

Test system: Mus musculus
Assay: Toxicity in sc dosed CD-1 mouse assessed as overt effects
Assay type: organism-based
Conditions: in vivo

Row | SMILES | Activity
32 | Br.Oc1ccc(CCN2CCC3(c4cccc(O)c4)CCC2C3)cc1 (racemic) | Toxic

Test system: Mus musculus
Assay: Inhibition of morphine-induced mania in CD-1 mouse assessed as inhibition of stereotypic activity at 10 mg/kg, sc measured after 15 to 30 mins
Assay type: functional
Conditions: not given
Outline: (§2)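 Male mice, 18–30 g, two pairs per group, dosed randomly. Controls received morphine sulfate 25 mg/kg sc; test groups received morphine plus compound. Animals were watched for 15–30 min for stereotyped increase in motor activity, and blocking of this behaviour was scored positive. For dose range, ED50 by linear regression.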

Row | SMILES | inhibition
33 | Br.Oc1cccc(C23CCC(C2)N(CCc2ccc(Cl)c(Cl)c2)CC3)c1 (racemic) | inactive
34 | Br.CC(C)=CCN1CCC2(c3cccc(O)c3)CCC1C2 (racemic) | inactive
35 | Br.CCCN1CCC2(c3cccc(O)c3)CCC1C2 (racemic) | inactive
36 | Br.CCN1CCC2(c3cccc(O)c3)CCC1C2 (racemic) | inactive
37 | Br.CCCCCN1CCC2(c3cccc(OC)c3)CCC1C2 (racemic) | inactive
38 | Br.CCCCN1CCC2(c3cccc(OC)c3)CCC1C2 (racemic) | inactive
39 | Br.CC(=O)Oc1cccc(C23CCC(C2)N(CCc2ccccc2)CC3)c1 (racemic) | inactive

Same assay, conditions: CD-1, sc, route subcutaneous

Row | SMILES | inhibition in vivo at 10 mg/kg [%]
40 | Br.Oc1cccc(C23CCC(C2)N(CCc2cccc(Cl)c2)CC3)c1 (racemic) | 20
41 | Br.Oc1cccc(C23CCC(C2)N(CCc2ccc(Cl)cc2)CC3)c1 (racemic) | 50
42 | Br.Oc1cccc(C23CCC(C2)N(CC2CC2)CC3)c1 (racemic) | 20
43 | Br.CCCCN1CCC2(c3cccc(O)c3)CCC1C2 (racemic) | 40
44 | Br.CCN1CCC2(c3cccc(OC)c3)CCC1C2 (racemic) | 10
45 | Br.Oc1ccc(CCN2CCC3(c4cccc(O)c4)CCC2C3)cc1 (racemic) | 20

Test system: Mus musculus
Assay: Analgesic activity in CD-1 mouse assessed as inhibition of phenylquinone-induced writhing at 10 mg/kg, sc administered 15 to 90 mins prior challenge measured 5 mins post challenge
Assay type: functional
Conditions: CD-1, sc, route subcutaneous
Outline: as §1

Row | SMILES | inhibition in vivo at 10 mg/kg [%]
46 | Br.CCN1CCC2(c3cccc(O)c3)CCC1C2 (racemic) | 41

Test system: Mus musculus
Assay: Analgesic activity in CD-1 mouse assessed as delay in response to noxious heat stimuli at 2 mg/kg, sc measured after 15 to 60 mins post dosing by D'Amour-Smith tail-flick method relative to control
Assay type: functional
Conditions: route subcutaneous
Outline: (§3)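 Male CD-1 mice, ten per group, held in a plexiglass restrainer; an intense light beam served as the noxious heat stimulus, and tail-flick latency was recorded automatically. Two baseline readings were taken, unstable animals were excluded, and a cutoff was set. Dosing was sc, with vehicle at 10 mL/kg. Tests ran at 15, 30, 45 and 60 min, then at the peak time for at least three doses. Response past cutoff counted as analgesia; ED50 by linear regression.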

Row | SMILES | Activity [%]
47 | Br.O=C(CCCN1CCC2(c3cccc(O)c3)CCC1C2)c1ccc(F)cc1 (racemic) | 40
48 | Br.COc1cccc(C23CCC(C2)N(CCCC(=O)c2ccc(F)cc2)CC3)c1 (racemic) | 10

Test system: Mus musculus
Assay: Analgesic activity in sc dosed CD-1 mouse assessed as delay in response to noxious heat stimuli measured after 15 to 60 mins post dosing by D'Amour-Smith tail-flick method
Assay type: functional
Conditions: CD-1, Tail
Outline: as §3

Row | SMILES | ED50 [mg/kg]
49 | Br.Oc1cccc(C23CCC(C2)N(CCc2ccc(Cl)c(Cl)c2)CC3)c1 (racemic) | 2.73
50 | Br.Oc1cccc(C23CCC(C2)N(CCc2cccc(Cl)c2)CC3)c1 (racemic) | 5.46
51 | Br.Oc1cccc(C23CCC(C2)N(CCc2ccc(Cl)cc2)CC3)c1 (racemic) | 7.32
52 | Br.Oc1cccc(C23CCC(C2)N(CCc2ccccc2)CC3)c1 (racemic) | 6.45
53 | Br.Oc1cccc(C23CCC(C2)N(Cc2ccco2)CC3)c1 (racemic) | 10
54 | Br.COc1cccc(C23CCC(C2)N(CCc2ccccc2)CC3)c1 (racemic) | 13
55 | Br.CCCCN1CCC2(c3cccc(OC)c3)CCC1C2 (racemic) | 9.71
56 | Br.CCN1CCC2(c3cccc(OC)c3)CCC1C2 (racemic) | 17.7
57 | Br.Cc1ccc(CCN2CCC3(c4cccc(O)c4)CCC2C3)cc1 (racemic) | 8.54
58 | Br.Oc1ccc(CCN2CCC3(c4cccc(O)c4)CCC2C3)cc1 (racemic) | 25
59 | Br.Oc1cccc(C23CCC(C2)N(CCc2cccs2)CC3)c1 (racemic) | 11
60 | Br.CC(=O)Oc1cccc(C23CCC(C2)N(CCc2ccccc2)CC3)c1 (racemic) | 2.82
61 | Br.CC(=O)Oc1cccc(C23CCC(C2)N(CCc2cccs2)CC3)c1 (racemic) | ≤ 3.8
62 | CC(C)=CCN1CC[C@]2(C)c3cc(O)ccc3C[C@H]1[C@H]2C [(+)-PENTAZOCINE] | 14.6

Test system: Mus musculus
Assay: Analgesic activity in CD-1 mouse assessed as delay in response to noxious heat stimuli at 25 mg/kg, sc measured after 15 to 60 mins post dosing by D'Amour-Smith tail-flick method relative to control
Assay type: functional
Conditions: route subcutaneous
Outline: as §3

Row | SMILES | Activity [%]
63 | Br.CC(C)=CCN1CCC2(c3cccc(O)c3)CCC1C2 (racemic) | 20
64 | Br.Oc1cccc(C23CCC(C2)N(CC2CC2)CC3)c1 (racemic) | 30
65 | Br.CCCCCN1CCC2(c3cccc(O)c3)CCC1C2 (racemic) | 20
66 | Br.CCCCN1CCC2(c3cccc(O)c3)CCC1C2 (racemic) | 30
67 | Br.CCCN1CCC2(c3cccc(O)c3)CCC1C2 (racemic) | 20
68 | Br.CCN1CCC2(c3cccc(O)c3)CCC1C2 (racemic) | 30
69 | Br.CN1CCC2(c3cccc(O)c3)CCC1C2 (racemic) | 40
70 | Br.CCCCCN1CCC2(c3cccc(OC)c3)CCC1C2 (racemic) | 40
71 | Br.CCCN1CCC2(c3cccc(OC)c3)CCC1C2 (racemic) | 40
72 | Br.COc1cccc(C23CCC(C2)N(C)CC3)c1 (racemic) | 10
73 | Br.CC(=O)Oc1cccc(C23CCC(C2)N(C)CC3)c1 (racemic) | 14

Test system: Mus musculus
Assay: Analgesic activity in po dosed CD-1 mouse assessed as delay in response to noxious heat stimuli measured after 15 to 60 mins post dosing by D'Amour-Smith tail-flick method
Assay type: functional
Conditions: CD-1, Tail

Row | SMILES | ED50 [mg/kg]
74 | Br.CC(=O)Oc1cccc(C23CCC(C2)N(CCc2ccccc2)CC3)c1 (racemic) | 35

Test system: Mus musculus
Assay: Inhibition of morphine-induced mania in sc dosed CD-1 mouse assessed as inhibition of stereotypic activity measured after 15 to 30 mins
Assay type: functional
Conditions: not given
Outline: as §2

Row | SMILES | ED50
75 | Br.COc1cccc(C23CCC(C2)N(CCc2ccccc2)CC3)c1 (racemic) | Active

Same assay, conditions: CD-1, sc

Row | SMILES | ED50 [mg/kg]
76 | Br.Oc1cccc(C23CCC(C2)N(CCc2ccccc2)CC3)c1 (racemic) | 1.06
77 | Br.O=C(CCCN1CCC2(c3cccc(O)c3)CCC1C2)c1ccc(F)cc1 (racemic) | 2.01
78 | Br.Oc1cccc(C23CCC(C2)N(Cc2ccco2)CC3)c1 (racemic) | 3.7
79 | Br.CCCCCN1CCC2(c3cccc(O)c3)CCC1C2 (racemic) | 4.31
80 | Br.COc1cccc(C23CCC(C2)N(CCCC(=O)c2ccc(F)cc2)CC3)c1 (racemic) | 3.7
81 | Br.CCCN1CCC2(c3cccc(OC)c3)CCC1C2 (racemic) | 8.3
82 | Br.COc1cccc(C23CCC(C2)N(C)CC3)c1 (racemic) | 50
83 | Br.Cc1ccc(CCN2CCC3(c4cccc(O)c4)CCC2C3)cc1 (racemic) | ≤ 10
84 | Br.Oc1cccc(C23CCC(C2)N(CCc2cccs2)CC3)c1 (racemic) | 10
85 | Br.CC(=O)Oc1cccc(C23CCC(C2)N(C)CC3)c1 (racemic) | 16
86 | CC(C)=CCN1CC[C@]2(C)c3cc(O)ccc3C[C@H]1[C@H]2C [(+)-PENTAZOCINE] | 13.8
87 | C=CCN1CC[C@]23c4c5ccc(O)c4O[C@H]2[C@@H](O)C=C[C@H]3[C@H]1C5 [NALORPHINE] | 0.43
